pIC50: −log10 of the molar value.

In general, pIC50 refers to −log10 of the IC50, conventionally taken in molar units. A low value points to a high IC50.

This test is described as follows: Inhibition of yeast alpha-glucosidase pre-incubated for 10 mins followed by pNPG substrate addition and measured every 30 secs for 35 mins. Also on record: species or system Saccharomyces cerevisiae. The method in brief: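 S. cerevisiae α-glucosidase (enzyme solution 2.0 U/mL) in 100 mM phosphate buffer, pH 7.5, with NaN3. Serial DMSO dilutions, nine concentrations, in triplicate. Preincubated 10 min at 28 °C, then p-NPG added (substrate solution 10 mM). A405 read every 30 s for 35 min. Inhibition taken from rate slope versus enzyme–substrate blanks; IC50 from three-parameter curve fit.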
The molecule `COc1ccc(-c2oc3cc(O)cc(O)c3c(=O)c2O[C@@H]2O[C@@H](C)[C@H](OC(=O)/C=C\c3ccc(O)cc3)[C@@H](O)[C@H]2OC(=O)/C=C\c2ccc(O)cc2)cc1` showed a pIC50 of 5.23.

In the case of `C[C@@H]1O[C@@H](Oc2c(-c3ccc(O)cc3)oc3cc(O)cc(O)c3c2=O)[C@H](OC(=O)/C=C/c2ccc(O)cc2)[C@H](O)[C@H]1OC(=O)/C=C/c1ccc(O)cc1`, the negative-log IC50 (pIC50) is 4.89.

As to `C[C@H]1O[C@H](O[C@H]2[C@H](O)[C@@H](O)[C@@H](O[C@H]3[C@H](O)[C@@H](O)C(O)O[C@@H]3CO)O[C@@H]2CO)[C@H](O)[C@@H](O)[C@@H]1N[C@H]1C=C(CO)[C@@H](O)[C@H](O)[C@H]1O` (some centres undefined) [ACARBOSE], the pIC50 is 3.57.

The molecule `COc1ccc(-c2oc3cc(O)cc(O)c3c(=O)c2O[C@@H]2O[C@@H](C)[C@H](OC(=O)/C=C\c3ccc(O)cc3)[C@@H](O)[C@H]2OC(=O)/C=C/c2ccc(O)cc2)cc1` gave a pIC50 of 5.17.

`COc1ccc(-c2oc3cc(O)cc(O)c3c(=O)c2O[C@@H]2O[C@@H](C)[C@H](OC(=O)/C=C\c3ccc(O)cc3)[C@@H](O)[C@H]2OC(=O)/C=C/c2ccc(O)cc2)cc1O` gave a pIC50 of 4.55.

The molecule `C[C@@H]1O[C@@H](Oc2c(-c3ccc(O)cc3)oc3cc(O)cc(O)c3c2=O)[C@H](OC(=O)/C=C\c2ccc(O)cc2)[C@H](O)[C@H]1OC(=O)/C=C/c1ccc(O)cc1` had a pIC50 of 4.45.

`COc1ccc(-c2oc3cc(O)cc(O)c3c(=O)c2O[C@@H]2O[C@@H](C)[C@H](OC(=O)/C=C/c3ccc(O)cc3)[C@@H](O)[C@H]2OC(=O)/C=C/c2ccc(O)cc2)cc1`: the negative-log IC50 (pIC50) was 4.57.

For `C[C@@H]1O[C@@H](Oc2c(-c3ccc(O)cc3)oc3cc(O)cc(O)c3c2=O)[C@H](OC(=O)/C=C/c2ccc(O)cc2)[C@H](O)[C@H]1OC(=O)/C=C\c1ccc(O)cc1`, the pIC50 was 4.79.

With `COc1ccc(-c2oc3cc(O)cc(O)c3c(=O)c2O[C@@H]2O[C@@H](C)[C@H](OC(=O)/C=C/c3ccc(O)cc3)[C@@H](O)[C@H]2OC(=O)/C=C\c2ccc(O)cc2)cc1`, the pIC50 was 5.00.

The values are drawn from ChEMBL document CHEMBL4330146, “Identification of α-Glucosidase Inhibitors in Machilus litseifolia by Combined Use of High-Resolution α-Glucosidase Inhibition Profiling and HPLC-PDA-HRMS-SPE-NMR” (J Nat Prod, 2019).
